The term TD50 denotes the 50% point of the dose-response relation for the toxic effect studied. What is called ED50 is the dose at which the effect has come halfway, by size or by number of responders. Low readings indicate greater potency, high ones weaker potency.

SMILES strings stand for the structures. Bounds are passed on as bounds.

The nature of series [1]: Antiepileptic activity in male CF1 mice 4 hr after administration measured in neurological toxicity (Tox) test at a dose of 100 mg/kg (no. of animals treated /protected); activity value is 0/4. In kind it is functional, Mus musculus.
Series [2] can be described thus: Antiepileptic activity in male CF1 mice 30 min after administration measured in subcutaneous pentylenetetrazole (scMet) test at a dose of 100 mg/kg (no. of animals treated /protected) activity value is 0/1. It is filed as functional, Mus musculus.
Series [3] is described as follows: Dose at which anticonvulsant activity was observed in mice. In kind it is functional, Mus musculus.
The nature of series [4]: Antiepileptic activity in male CF1 mice 30 min after administration measured in subcutaneous pentylenetetrazole (scMet) test at a dose of 300 mg/kg (no. of animals treated /protected); activity value is 0/1. It is filed as functional, Mus musculus.
Series [5] is described as follows: Antiepileptic activity in male CF1 mice 4 hr after administration measured in maximum electroshock seizure(MES) test at a dose of 100 mg/kg (no. of animals treated /protected); activity value is 0/3. In kind it is functional, Mus musculus.
The nature of series [6]: Dose showing neurotoxicity in 50% of the at the time of peak neurotoxic effect in CF1 MICE after ip administration. In kind it is toxicity, organism-based. The note with it: CF1, mouse, in vivo. The method, boiled down:
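CF1 male mice (ca. 24–34 g), dosed ip in 0.5% methylcellulose suspension. Neurotoxicity measured by the rotorod test at the time of peak neurotoxic effect. TD50 and confidence limits by the Litchfield-Wilcoxon method.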

Series [7] in a line: Time of peak anticonvulsant effect in CF1 MICE after ip administration. It is filed as functional, Mus musculus. The method, boiled down: (§1)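 Male CF1 mice (ca. 24–34 g), compound in 0.5% methylcellulose suspension given ip or po; time (h) at which MES protection (against tonic hind limb extension) peaked was recorded and used for ED50 determination.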
Series [8] in a line: Dose protecting 50% of the mice from tonic hind limb extension at the time of peak convulsant effect after po administration. In kind it is functional. The note with it: Mus musculus, Hindlimb. The procedure, abridged: (§2)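 Phase II quantification in CF1 male mice (ca. 24–34 g), dosing ip or po in 0.5% methylcellulose suspension. ED50 is protection from tonic hind limb extension in MES. TD50 is rotorod neurotoxicity. Both were read at time of peak effect and derived by Litchfield–Wilcoxon with 95% confidence limits.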

Series [9] can be described thus: Antiepileptic activity in male CF1 mice 4 hr after administration measured in subcutaneous pentylenetetrazole (scMet) test at a dose of 300 mg/kg (no. of animals treated /protected); activity value is 0/1. It is filed as functional, Mus musculus.
Series [10] is described as follows: Time of peak anticonvulsant effect in CF1 MICE after po administration. In kind it is functional, Mus musculus. The procedure, abridged:
as §1

Series [11] in a line: Antiepileptic activity in male CF1 mice 4 hr after administration measured in neurological toxicity (Tox) test at a dose of 300 mg/kg (no. of animals treated /protected); activity value is 0/2. It is filed as functional, Mus musculus.
Series [12] in a line: Antiepileptic activity in male CF1 mice 4 hr after administration measured in maximum electroshock seizure(MES) test at a dose of 300 mg/kg (no. of animals treated /protected); activity value is 1/1. It is filed as functional, Mus musculus.
Series [13] in a line: Time of peak neurotoxic effect in CF1 MICE after ip administration. In kind it is ADME, organism-based. The note with it: mouse, in vivo. The procedure, abridged:
(§3)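 Male CF1 mice (ca. 24–34 g), compound ip in 0.5% methylcellulose suspension; neurological deficit assessed by rotorod test, time (h) of peak neurotoxic effect recorded for TD50 determination.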

Series [14] is described as follows: Dose elevating electroshock induced seizure by 20% in CF1 mice after ip administration. It is filed as functional, Mus musculus. The method, boiled down:
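In CF1 male mice (ca. 24–34 g), compound was given ip in 0.5% methylcellulose. The current giving hind limb extension in 50% of mice was found by the up-and-down method, with 15–25 mice per group and a vehicle control group run with each experimental group. At least three doses were tested. The dose raising threshold current by 20% was taken from a plot of dose against % threshold increase.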

Series [15] in a line: Antiepileptic activity in male CF1 mice 30 min after administration measured in neurological toxicity (Tox) test at a dose of 300 mg/kg (no. of animals treated /protected); activity value is 1/4. In kind it is functional, Mus musculus.
Series [16] is described as follows: Antiepileptic activity in male CF1 mice 30 min after administration measured in neurological toxicity (Tox) test at a dose of 100 mg/kg (no. of animals treated /protected); activity value is 0/8. It is filed as functional, Mus musculus.
Series [17] is described as follows: Antiepileptic activity in male CF1 mice 4 hr after administration measured in subcutaneous pentylenetetrazole (scMet) test at a dose of 100 mg/kg; activity value is 0/1. It is filed as functional, Mus musculus.
A short description of series [18]: Antiepileptic activity in male CF1 mice 30 min after administration measured in maximum electroshock seizure(MES) test at a dose of 300 mg/kg (no. of animals treated /protected); activity value is 1/1. It is filed as functional, Mus musculus.
A short description of series [19]: Antiepileptic activity in male CF1 mice 30 min after administration measured in maximum electroshock seizure(MES) test at a dose of 100 mg/kg (no. of animals treated /protected); activity value is 1/3. In kind it is functional, Mus musculus.
Series [20] is described as follows: Protective index was measured as TD50/MES ED50 in mice on ip administration. In kind it is ADME, organism-based. The note with it: mouse, in vivo, read-out: PI. The procedure, abridged: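 Male CF1 mice (ca. 24–34 g), compound given ip as 0.5% methylcellulose suspension. MES ED50 = dose protecting 50% from tonic hind limb extension; TD50 = median neurotoxic dose by rotorod; both at time of peak effect, with confidence limits by Litchfield and Wilcoxon. PI = TD50/MES ED50.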

A short description of series [21]: Dose protecting 50% of the mice from tonic hind limb extension at the time of […] after ip administration. It is filed as functional. The note with it: Mus musculus, Hindlimb. The method, boiled down: as §2
Series [22] is described as follows: Antiepileptic activity in male CF1 mice 4 hr after administration measured in maximum electroshock seizure(MES) test at a dose of 30 mg/kg (no. of animals treated /protected); activity value is 0/1. In kind it is functional, Mus musculus.
A short description of series [23]: Antiepileptic activity in male CF1 mice 4 hr after administration measured in maximum electroshock seizure(MES) test at a dose of 300 mg/kg (no. of animals treated /protected); activity value is 0/1. In kind it is functional, Mus musculus.
Series [24] in a line: Antiepileptic activity in male CF1 mice 4 hr after administration measured in subcutaneous pentylenetetrazole (scMet) test at a dose of 30 mg/kg; activity value is 0/1. It is filed as functional, Mus musculus.
Series [25] can be described thus: Antiepileptic activity in male CF1 mice 4 hr after administration measured in neurological toxicity (Tox) test at a dose of 30 mg/kg (no. of animals treated /protected); activity value is 0/2. In kind it is functional, Mus musculus.
A short description of series [26]: Antiepileptic activity in male CF1 mice 30 min after administration measured in neurological toxicity (Tox) test at a dose of 30 mg/kg (no. of animals treated /protected); activity value is 0/4. In kind it is functional, Mus musculus.
Series [27] in a line: Antiepileptic activity in male CF1 mice 30 min after administration measured in subcutaneous pentylenetetrazole (scMet) test at a dose of 30 mg/kg (no. of animals treated /protected); activity value is 1/1. In kind it is functional, Mus musculus.
A short description of series [28]: Antiepileptic activity in male CF1 mice 30 min after administration measured in maximum electroshock seizure(MES) test at a dose of 30 mg/kg (no. of animals treated /protected); activity value is 0/1. In kind it is functional, Mus musculus.
Series [29] in a line: Antiepileptic activity in male CF1 mice 30 min after administration measured in neurological toxicity (Tox) test at a dose of 300 mg/kg (no. of animals treated /protected); activity value is 2/4. It is filed as functional, Mus musculus.
The subject of series [30] is Rattus norvegicus. Description: Intraperitoneal dose (100 mg/Kg) reducing rat corneal kindling 0.5 hr after administration. In kind it is functional. The method, boiled down: (§4)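 Sprague-Dawley rats (85–95 g initial) were kindled with 4 s, 8 mA corneal stimulations (butacaine anesthesia) to 10 consecutive stage 5 seizures. After a vehicle shock and a 2-day shock-free period, test drug was given ip or po and a single shock applied at time of peak effect. Seizures were scored on a modified Racine 0–5 scale. ED50 is the dose reducing severity by 50% (Litchfield–Wilcoxon).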

The test system of series [31] is Rattus norvegicus. Description: Intraperitoneal dose (250 mg/Kg) reducing rat corneal kindling 0.5 hr after administration. In kind it is functional. The method, boiled down: as §4
Series [32] in a line: Time of peak neurotoxic effect in CF1 mice. In kind it is ADME. The note with it: mouse, in vivo. The method, boiled down:
as §3

Series [33] concerns Rattus norvegicus. Description: Average seizure score for the rat cornea 0.5 hr after intraperitoneal administration of 250 mg/Kg of compound. In kind it is functional. The method, boiled down:
as §4

Series [34] relates to Rattus norvegicus. Briefly: Average seizure score for the rat cornea 0.5 hr after intraperitoneal administration of 200 mg/Kg of compound. It is filed as functional. The method, boiled down: as §4
The test system of series [35] is Rattus norvegicus. Description: Average seizure score for the rat cornea 0.5 hr after intraperitoneal administration of 150 mg/Kg of compound. It is filed as functional. The method, boiled down:
as §4

Series [36] concerns Rattus norvegicus. Description: Intraperitoneal dose (150 mg/Kg) reducing rat corneal kindling 0.5 hr after administration. It is filed as functional. The procedure, abridged: as §4
Series [37] is described as follows: Time of peak anticonvulsant effect in CF1 mice. It is filed as functional, Mus musculus. The procedure, abridged:
as §1

Series [38] relates to Rattus norvegicus. Description: Intraperitoneal dose (200 mg/Kg) reducing rat corneal kindling 0.5 hr after administration. In kind it is functional. The method, boiled down:
as §4

Series [39] deals with Rattus norvegicus. Description: Average seizure score for the rat cornea 0.5 hr after intraperitoneal administration of 0 mg/Kg of compound. In kind it is functional. The method, boiled down:
(§5)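 Sprague-Dawley rats (85–95 g initial weight) kindled by corneal stimulation (4 s, 8 mA) twice daily for 5 to 6 days, then once daily until 10 consecutive stage 5 seizures. Butacaine sulfate 1% applied to the cornea as a topical anaesthetic. After a vehicle shock and a 2-day shock-free period, drug given ip, then a single shock at the time of peak effect. Scored on the modified Racine scale (0–5).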

Series [40] deals with Rattus norvegicus. Description: Dose reducing the seizure severity in rat cornea 0.5 hr after peroral administration. It is filed as functional. The note with it: po. The method, boiled down:
as §4

Series [41] has as its system Rattus norvegicus. Description: Average seizure score for the rat cornea 0.5 hr after intraperitoneal administration of 100 mg/Kg of compound. It is filed as functional. The method, boiled down:
as §4

The test system of series [42] is Rattus norvegicus. Description: Intraperitoneal dose (0 mg/Kg) reducing rat corneal kindling 0.5 hr after administration. It is filed as functional. The procedure, abridged:
as §5

The subject of series [43] is Rattus norvegicus. Briefly: Dose reducing the seizure severity in rat cornea 1 hr after peroral administration. It is filed as ADME, organism-based. The note with it: po. The procedure, abridged: as §4

`CC1(C)CC(O)=C/C(=N\Cc2ccccc2)C1`: the Activity in [1], in series [2], in series [4], in series [5], in series [9] and in series [11] was 0 each time. The Activity amounted to 1 in series [12]; 1 in [15]; 0 in series [16]; 0 in [17]; 1 in [18]; 1 in [19]. Further, the Dose in series [3] is above 100 mg/kg; in series [14], 20 mg/kg. In [6], this molecule yielded a TD50 of 148 mg/kg. Also, the TPE in series [7] is listed as 0.5; in [10], 0.5; in series [13] it was 0.25. Further, the ED50 in series [8] is 211 mg/kg; in series [21] it was 53 mg/kg. Moreover, in series [20], the selectivity ratio turned out to be 2.8.

With `COC(=O)C1C(=O)C=C(Nc2ccc(C)cc2)CC1C` (configuration not stated), the Activity in series [22], in series [4], in series [23], in [9], in series [24] and in series [11] was 0 throughout. For the same molecule, the Activity in series [25] is listed as 0; in series [26], 0; in series [27] it was 1; in [28] it was 0; in series [29], 2; in series [18], 1. The Dose entry in series [3] is recorded as “<=100 mg kg-1”.

`CCCC(CCC)C(=O)O` [VALPROIC ACID]: the Reduction in the series with Rattus norvegicus [30] is listed as 49%; with Rattus norvegicus [31] it was 90%; in the series on Rattus norvegicus [36] it was 76%; in the series with Rattus norvegicus [38], 98%; in the series on Rattus norvegicus [42], 0%. Further, the TPE in [7] is on record as 0.5; in series [32] it was 0.25; in [37] it was 0.25; in series [13] it was 0.5. The Average seizure score in the series with Rattus norvegicus [33] stood at 0.5; in the series on Rattus norvegicus [34], 0.1; with Rattus norvegicus [35], 1.2; in the series on Rattus norvegicus [39], 5; in the series on Rattus norvegicus [41], 2.6. For the same molecule, the Dose in [14] was found to be 132 mg/kg. Also, the ED50 stood at 96 mg/kg in the series on Rattus norvegicus [40], 248 mg/kg in series [21] and 117 mg/kg with Rattus norvegicus [43].
